Results collected from several papers.
Each line is one published result; the experiments were not run side by side.
Target: Mitogen-activated protein kinase kinase kinase 5 (MAP3K5, Homo sapiens, UniProt Q99683)
Sequence (Q99683 1-1374, as in one of the studies): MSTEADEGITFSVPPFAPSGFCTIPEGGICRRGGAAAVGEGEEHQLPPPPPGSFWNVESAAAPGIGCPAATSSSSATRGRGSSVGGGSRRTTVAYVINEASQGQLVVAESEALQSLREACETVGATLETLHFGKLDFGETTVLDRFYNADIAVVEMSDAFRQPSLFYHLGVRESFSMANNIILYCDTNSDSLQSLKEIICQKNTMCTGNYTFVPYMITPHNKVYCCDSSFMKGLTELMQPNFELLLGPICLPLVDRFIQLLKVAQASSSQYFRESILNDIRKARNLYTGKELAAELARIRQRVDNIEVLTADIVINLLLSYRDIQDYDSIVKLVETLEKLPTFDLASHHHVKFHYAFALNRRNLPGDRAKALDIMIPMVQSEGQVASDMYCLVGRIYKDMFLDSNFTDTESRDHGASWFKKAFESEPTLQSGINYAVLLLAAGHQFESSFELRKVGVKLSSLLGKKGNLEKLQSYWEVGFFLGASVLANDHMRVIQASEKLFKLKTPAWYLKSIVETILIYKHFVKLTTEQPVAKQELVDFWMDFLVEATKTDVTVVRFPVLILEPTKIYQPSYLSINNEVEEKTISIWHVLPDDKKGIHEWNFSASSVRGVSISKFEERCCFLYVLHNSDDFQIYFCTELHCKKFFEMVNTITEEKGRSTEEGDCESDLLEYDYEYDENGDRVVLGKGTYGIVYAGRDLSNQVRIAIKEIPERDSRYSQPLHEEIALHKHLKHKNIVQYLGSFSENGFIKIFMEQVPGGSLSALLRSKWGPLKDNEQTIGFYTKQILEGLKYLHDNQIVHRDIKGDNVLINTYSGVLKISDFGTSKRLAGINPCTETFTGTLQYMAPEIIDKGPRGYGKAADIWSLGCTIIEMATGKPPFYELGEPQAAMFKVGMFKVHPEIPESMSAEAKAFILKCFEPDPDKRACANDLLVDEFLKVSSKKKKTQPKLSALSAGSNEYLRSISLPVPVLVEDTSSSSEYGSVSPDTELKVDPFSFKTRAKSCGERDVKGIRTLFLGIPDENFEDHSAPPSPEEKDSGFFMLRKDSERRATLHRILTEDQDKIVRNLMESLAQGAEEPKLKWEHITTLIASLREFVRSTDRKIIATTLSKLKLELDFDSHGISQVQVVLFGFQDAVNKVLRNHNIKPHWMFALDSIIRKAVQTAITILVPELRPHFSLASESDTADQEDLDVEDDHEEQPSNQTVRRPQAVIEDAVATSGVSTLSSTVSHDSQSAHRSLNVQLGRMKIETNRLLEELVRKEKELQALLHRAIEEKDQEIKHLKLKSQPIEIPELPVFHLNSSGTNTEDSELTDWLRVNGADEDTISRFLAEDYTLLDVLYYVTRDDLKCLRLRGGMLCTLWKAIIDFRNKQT

Structure (SMILES) | test | setting | remaining binding [%]
COc1ccnn2ncc(-c3ccnc(N(C)C)n3)c12 | binding | 1 µM | 100
CNC(=O)Nc1ccc2c(c1)CC[C@@]21OC(=O)N(CC(=O)N(Cc2ccc(F)cc2)[C@@H](C)C(F)(F)F)C1=O | cell-free assay, competition with immobilised ligand | 1 µM | 94
CN(CCCC(F)(F)F)c1nccc(-c2cnn3ncccc23)n1 | binding | 1 µM | 76
CCN1CCN(Cc2ccc(C(=O)Nc3ccc(C)c(Oc4ccc5c(c4)CC(=O)N5)c3)cc2C(F)(F)F)CC1 | binding, competition with immobilised ligand | 1 µM | 100
c1cnn2ncc(-c3ccnc(N4CCC45COC5)n3)c2c1 | binding | 1 µM | 100
Cc1cnc(Nc2ccc(C(=O)N3CCC(N4CCCC4)CC3)cc2)nc1-c1cc2ccccc2s1 | binding, competition with immobilised ligand | 1 µM | 100
CN(C)c1nccc(-c2cnn3ncccc23)n1 | binding | 1 µM | 87
O=C(NCCCN1CCOCC1)c1ccc(Nc2nccc(-c3cc4ccccc4s3)n2)cc1 | binding, competition with immobilised ligand | 1 µM | 100
C[C@H]1CCN(c2nccc(-c3cnn4ncccc34)n2)C1 | binding | 1 µM | 100
COc1cnc(Nc2cccc(S(N)(=O)=O)c2)nc1N1CCN(c2ccccc2)CC1 | binding, competition with immobilised ligand | 1 µM | 100
C[C@@H]1CN(c2cc(-c3nn(C)c4ccc(OC5(C)CC5)cc34)ncn2)C[C@H](C)O1 | cell-free assay, competition with immobilised ligand | 1 µM | 100
O=C(NCC1CCOCC1)c1n[nH]cc1NC(=O)c1c(F)cccc1F | binding, competition with immobilised ligand | 1 µM | 87
Cn1cc(Cl)c2c(Oc3c(F)cc(Nc4cc(Cl)nc(N)n4)cc3F)ccnc21 | cell-free assay, competition with immobilised ligand | 0.1 µM | 97
Nc1ncc2c(n1)-c1c([nH]c3ccc(C#CC4CC4)cc13)CCCC2 | binding, competition with immobilised ligand | 1 µM | 100
O=C(c1ccc(Nc2ncc(Cl)c(-c3cc4ccccc4s3)n2)cc1)N1CCC(N2CCCC2)CC1 | binding, competition with immobilised ligand | 1 µM | 100
C[C@H](c1ccnc(Nc2nc3ccc(-c4cc(N(C)C)ncn4)cc3[nH]2)c1)N1CCN(C(=O)CC(F)(F)F)CC1 | cell-free assay, competition with immobilised ligand | 0.1 µM | 100
COc1cnc(Nc2cccc(S(N)(=O)=O)c2)nc1N1CCN(c2ccccc2)C(=O)C1 | binding, competition with immobilised ligand | 1 µM | 100
COCCOc1nc(-c2ccc(Cl)nc2)nc2c1CN(C(=O)c1ncn3ccccc13)CC2 | cell-free assay, competition with immobilised ligand | 0.1 µM | 84
N[C@H]1CCN(c2nccc(-c3cnn4ncccc34)n2)C1 | binding | 1 µM | 99
N#Cc1ccc(Nc2ccc3[nH]c(=O)[nH]c3c2)c(Cl)c1 | cell-free assay, competition with immobilised ligand | 1 µM | 90
c1cncc(-c2cccc(Nc3nccc(NC4CCCCC4)n3)c2)c1 | binding, competition with immobilised ligand | 10 µM | 100
